# STAT1 activator: STAT1 signaling activation. NIH 3T3 STAT1-luciferase reporter, IFN-gamma, luminescence; 100% = IFN-gamma alone, no compound. activation (% of control), % at 5.5 µM. 200,000 compounds, 2.6% hits. AID 932;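 active = activation above the screen-wide mean activation plus 3 SD, cut at about 130% in these data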;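 note: raw ratio to IFN-gamma control signal so 100% means no change and 0% no light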
# STAT1 blocker: reduces IFN-gamma driven STAT1 reporter signal | inhibition, % at 5.5 µM | 200,000 compounds, 0.35% hits | NIH 3T3 STAT1-luciferase reporter, luminescence;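 active = inhibition above a set limit, the mean inhibition across all tested compounds plus 3 SD, cut at about 34% in these data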;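 note: 0% = IFN-gamma with DMSO and 100% = IFN-gamma with 300 µM nifuroxazide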
# STAT3 act: STAT3 signaling activation; U3A cells, IL-6 STAT3-luciferase reporter, luminescence; 100% = signal with IL-6 EC80 alone; activation (% of control), % at 5.6 µM; 190,000 compounds, 0.91% hits;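 active = activation above the screen-wide mean of compound activation plus 3 SD, cut at about 130% in these data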;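 note: 0% = background luminescence of wells with medium and substrate only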
#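 Test system: Human STAT1-deficient U3A cells with stable STAT3-luciferase reporter | Also added: Interleukin-6, 33 ng/mL | Timing: Compound pre-incubation 1 h before IL-6, then 6 h stimulation at 37 °C | Technique: Luciferase reporter luminescence | Read-out: Percent of IL-6-only median luminescence | Benchmarks: IL-6-only wells as 100% reference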
# NF-kB expr up: compounds increasing NF-kB expression in human neuronal cells. NF-kB reporter expression; stronger effect = higher value. fold change at 12.5 µM. 190,000 compounds, 1.6% hits. AID 1239; in the data active = fold change above about 3.3
# STAT3 inh: reduces IL-6 driven STAT3 reporter signal. U3A cells, IL-6 STAT3-luciferase reporter, luminescence; host cell line lacks STAT1. AID 862. inhibition, % at 5.5 µM. 190,000 compounds, 0.89% hits;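 active = inhibition above the mean inhibition across all screened compounds plus 3 SD, cut at about 44% in these data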;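 note: 0% = DMSO only wells and 100% = 100 µM nifuroxazide control wells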
# APP 5'UTR act: APP 5'UTR luciferase reporter activation. SH-SY5Y APP 5'UTR luciferase reporter, luminescence; zero percent = DMSO vehicle wells. activation, % at 2 µM. AID 1276. 190,000 compounds, 1% hits;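 active = activation above a set limit, based on mean plus 3 SD of controls, cut at about 140% in these data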
# * = called active by the depositor; / = not tested or not shown. Compounds with a hit are over-represented: about 4.9% of the library has one in this group of screens.
SMILES,STAT1 activator,STAT1 blocker,STAT3 act,NF-kB expr up,STAT3 inh,APP 5'UTR act
CCN(CC)S(=O)(=O)c1ccc(C2=NOC3(C2)N(C)c2ccccc2C3(C)C)cc1 (stereo not given),105,-5,112,0.99,-17,-11
O=c1[nH]c(N/N=C\c2ccc3c(c2)OCO3)nc2ccccc12,140*,-45,74,4.4*,35,205*
COc1ccc(-c2cc(C(=O)NC(Cc3cc4ccccc4[nH]3)C(=O)O)c(C)o2)cc1OC (stereo not given),108,-11,122,1.4,-20,-8
Cc1nc2ccc(NC(=O)c3ccc(Br)o3)cc2s1,145*,-52,88,3.4*,22,100
Fc1ccccc1Cn1nnc(-c2ccc3c(c2)OCO3)n1,136*,-39,108,5.7*,-5,166*
CCOc1cc(/C=N/O)ccc1OCc1ccc(C)cc1,130*,-34,102,1.5,-6,18
Cc1cccc(C(=O)n2cnnc2N)c1,99,0,97,0.98,8,-5
CC(C(=O)N1CCOCCOCCOCCOCCOCC1)N1C(=O)c2ccccc2C1=O (stereo not given),94,7,98,1.2,8,-16
CCCCn1c(-c2ccccc2)cnc1SCC(=O)NCCc1ccc(OC)c(OC)c1,134*,-38,112,1.1,-9,/
CCOC(=O)CSc1nc2cc(C)cc(C)c2cc1C#N,120,-22,87,1.9,16,94
O=c1[nH]c(SCc2ccc([N+](=O)[O-])cc2)nc2[nH]ncc12,109,-11,109,0.68,-2,15
CCC(=O)N1N=C(c2ccc(NS(C)(=O)=O)cc2)CC1c1ccc(N(C)C)cc1 (stereo not given),129*,-34,111,2,-6,24
Cc1cccc(NC(=O)c2ccc(OCC3CCCO3)cc2)c1C (stereo not given),110,-11,109,1.5,-10,18
Cc1ccccc1-c1nc(CN(C)C(C)c2ccon2)c(C)o1 (stereo not given),104,-6,99,1.2,6,2
Cc1ccc2nc(NCc3ccccc3)[nH]c2c1,116,-18,105,4.8*,0,-10
COc1ccc2c(CC(=O)Nc3ncc(C)s3)coc2c1,141*,-44,99,1.2,7,89
COc1cccc(C(=O)NCCSc2ccc(F)cc2)c1,138*,-42,112,4.8*,-12,47
O=C(Nc1ccc2nn(-c3ccccc3)nc2c1)c1cccnc1,124,-27,90,1.3,15,51
O=C(/C=C/c1ccccc1)Nc1ccc2c(c1)C(=O)NC2=O,129*,-31,98,1.5,11,8
CNC(=O)c1sc(-c2ccc(Cl)cc2)nc1C,142*,-45,89,2.1,13,/
CC1(c2ccccc2)CC(C)(C)N2C(=O)Cc3cccc1c32 (stereo not given),84,17,114,1,-8,-9
O=C(COc1ccccc1-c1ccccc1)N/N=C/c1cccc2ccccc12,108,-9,129,4.1*,-24,-95
Cc1cc(C)cc(NC(=O)COc2ccc(C(=S)N3CCOCC3)cc2)c1,97,2,100,1.1,8,-5
Cc1cccc(-c2nnc(-c3ccc(N)cc3)o2)c1,147*,-51,84,4*,22,57
CCc1ccc(NC(=O)c2cc(-c3cccs3)on2)cc1,136*,-42,97,2.3,12,39
SMILES,STAT1 activator,STAT1 blocker,STAT3 act,NF-kB expr up,STAT3 inh,APP 5'UTR act
c1coc(-c2nc3c4c5c(sc4ncn3n2)CCCC5)c1,91,9,84,0.82,22,3
CCOP(=O)(OCC)C(O)c1cc(OC)c(OC)c(OC)c1 (stereo not given),92,9,98,1,5,-2
Cc1ccc(CNc2ccc(N3CCOCC3)cc2)s1,145*,-49,103,3.2,0,84
O=C(c1cccs1)N(C(=O)c1cccs1)c1ccc(Br)cn1,134*,-37,94,4*,8,102
Cc1ccccc1-c1nc2sc3c(c2c(=O)o1)CCC3,104,-5,97,4*,5,14
COc1ccccc1NC(=S)Nc1ccc2cn[nH]c2c1,103,-6,131,1.2,-38,20
O=C(CCCOc1ccccc1)N1CCN(c2ccccc2)CC1,131*,-32,103,2,-2,24
O=C(N/N=C/C=C/c1ccccc1[N+](=O)[O-])c1cccs1,109,-10,94,4.2*,4,9
CN(CC(=O)N1CCN(Cc2ccccc2)CC1)S(=O)(=O)c1cccc2nsnc12,99,-1,111,1,-8,15
CCC(=O)Nc1ccc(C(=O)N/N=C/c2ccccc2[N+](=O)[O-])cc1,103,-3,109,0.92,0,30
CCc1ccc(NC(=O)CSc2nc3ccccc3c(=O)n2CCCN2CCC(C)CC2)cc1,103,-4,112,0.79,-1,6
O=C(NCCc1ccccc1)c1ccncc1,130*,-33,116,2.2,-11,33
CCS(=O)(=O)c1nc(S(=O)(=O)c2ccc(C)cc2)c(NCCCN(C)C)s1,92,7,94,1.4,12,17
CCc1nc2sc3c(c2c(=O)o1)CCCC3,88,10,105,0.93,-5,6
Cc1cc(=O)[nH]c(SCn2nnc3ccccc3c2=O)n1,100,1,101,1.1,3,-1
COc1ccc(N2C(=O)CC(N(Cc3ccco3)C(=O)CCC(=O)O)C2=O)cc1 (stereo not given),100,-2,95,0.98,8,-13
Cc1ccc(CN2CN(S(=O)(=O)c3cccs3)c3nc4ccccc4nc32)cc1,142*,-53,97,6.4*,12,6
CCN(CC(=O)NC1CCS(=O)(=O)C1)C(=O)/C=C/c1cccs1 (stereo not given),100,0,90,0.95,19,9
CSc1nnc(-c2cc3c(s2)-c2ccccc2CC3)o1,136*,-41,164*,3.2,-71,122
COCCn1c(C)cc(C(=O)CSc2nc3ccccc3s2)c1C,118,-17,67,0.68,39,204*
Cc1ccc(/C=C/C(=O)Nc2ncc(C)s2)o1,147*,-52,105,3.1,-6,121
CCOC(=O)c1c(CCl)nc2ccccc2c1C,94,5,100,0.93,10,0
CC(=O)c1cn(C)c(=O)[nH]c1=O,103,-6,106,1,-7,-3
COc1ccc(CCNC(=O)C2CCN(c3nccc(C)n3)CC2)cc1,97,2,102,0.93,5,11
COc1ccc(NC(=O)c2ccccn2)cc1OC,124,-27,104,1.9,-2,44
Cc1csc2nc(CSc3nncn3-c3ccccc3)c(Br)n12,93,8,106,0.98,-4,-2
